Data as given in article PMC11022290 (Clinical and Translational Science, 2024).
Where two headings read alike, the source gives them in different places.

Legend:
CYP2C:TG haplotype [1] = assay type: in vivo, human (children aged 6–21 years)
Outline: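 Children, fasted ≥4 h, received one proton pump inhibitor dose per visit. 12–14 serum samples were taken to 10 h post-dose and assayed by LC/MS/MS or reverse-phase HPLC. Clearance was dose/AUCtotal (AUClast + Cn/kel), weight-normalized. Genotyping was by TaqMan real-time PCR or NGS panel. Regression on CYP2C19*1 and *17 counts was compared with regression adding CYP2C:TG count. Outcomes were log-transformed as needed, with bootstrap 95% CI.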

CYP2C:TG haplotype [2] = details: adults; cited from earlier work
CYP2C:TG haplotype [3] = details: cited from earlier work

impact of the CYP2C:TG haplotype on the PK (CYP2C:TG haplotype [1]; PO)	SMILES	impact of CYP2C:TG alleles on CYP2C19 PK or metabolic phenotype (CYP2C:TG haplotype [2])	CYP2C19 activity associated with CYP2C:TG haplotype, from serum concentrations (CYP2C:TG haplotype [3])	further results
negligible	COc1ccnc(C[S+]([O-])c2nc3ccc(OC(F)F)cc3[nH]2)c1OC (stereo not drawn) [pantoprazole]			impact of the CYP2C:TG haplotype on the PK (CYP2C:TG haplotype [1]; IV): negligible; Scaled coefficient (95% CI) for CYP2C:TG allele count (CYP2C:TG haplotype [1]; outcome Clearance (adj) scaled to SD 1, IV): 0.24–0.35; Scaled coefficient (95% CI) for CYP2C:TG allele count (CYP2C:TG haplotype [1]; outcome Clearance scaled to SD 1, IV): 0.24–0.35; Scaled coefficient (95% CI) for CYP2C:TG allele count (CYP2C:TG haplotype [1]; outcome Cmax scaled to SD 1, oral): 0.24–0.35
	CN[C@H]1CC[C@@H](c2ccc(Cl)c(Cl)c2)c2ccccc21 [sertraline]	No appreciable impact	increased CYP2C19 activity	
	CN(C)CCCC1(c2ccc(F)cc2)OCc2cc(C#N)ccc21 (stereo not drawn) [citalopram]	No appreciable impact		
	CN(C)CCC[C@@]1(c2ccc(F)cc2)OCc2cc(C#N)ccc21 [escitalopram]		increased CYP2C19 activity	metabolism associated with CYP2C:TG haplotype (CYP2C:TG haplotype [3]; activity similar to CYP2C19*17/*17 diplotype): ultrarapid metabolism
negligible	Cc1c(OCC(F)(F)F)ccnc1C[S+]([O-])c1nc2ccccc2[nH]1 (stereo not drawn) [lansoprazole]			Scaled coefficient (95% CI) for CYP2C:TG allele count (CYP2C:TG haplotype [1]; outcome Cmax (adj) scaled to SD 1, oral): 0.24–0.35
